One may read the inhibition as the drop in the measured response relative to a control, in per cent. As usually defined, the IC50 is the point on the concentration scale where inhibition reaches its midpoint.

Data set [1] addresses T1, cAMP and cAMP-inhibited cGMP 3',5'-cyclic phosphodiesterase 10A (Homo sapiens, UniProt Q9Y233). The data set is described as follows: Inhibition of recombinant human N-terminal GST-tagged PDE10A1 ( 2 to 789 residues) expressed in baculovirus infected Sf9 cells at 100 nM using iFl-cAMP/iFl-cGMP as substrate by mobility shift assay relative to control.
The target in data set [2] is 3',5'-cyclic-AMP phosphodiesterase 4B (Homo sapiens) (UniProt Q07343). The data set is described as follows: Inhibition of recombinant full length human N-terminal GST-tagged PDE4B1 expressed in baculovirus infected Sf9 cells at 100 nM using iFl-cAMP/iFl-cGMP as substrate by mobility shift assay relative to control.
The nature of data set [3]: Intrinsic clearance in mouse liver microsomes in presence of NADP/G6P/G6P dehydrogenase/MgCl2/metabolic phase 2 co-factor by LC/MS analysis. In kind it is ADME, microsome. The conditions noted are these: read-out: CLH. The procedure, abridged:
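Mouse liver microsomes incubated with both phase 1 and phase 2 co-factors, with intrinsic clearance expressed in µl x min^-1 x mg^-1.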
(In general: Liver microsomes are a subcellular fraction often used to study metabolism.)

The target of data set [4] is T2, High affinity cGMP-specific 3',5'-cyclic phosphodiesterase 9A (Homo sapiens, UniProt O76083). The data set is described as follows: Inhibition of recombinant full length human N-terminal GST-tagged PDE9A2 expressed in baculovirus infected Sf9 cells at 100 nM using iFl-cAMP/iFl-cGMP as substrate by mobility shift assay relative to control.
Data set [5] can be described thus: Intrinsic clearance in rat liver microsomes in presence of NADP/G6P/G6P dehydrogenase/MgCl2 by LC/MS analysis. In kind it is ADME, microsome. The conditions noted are these: read-out: CLH. The method in brief:
(§1)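 Phase-1 liver microsomal stability assay for the named species, with intrinsic clearance reported in µl x min^-1 x mg^-1.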

Data set [6] deals with T3, Dual specificity calcium/calmodulin-dependent 3',5'-cyclic nucleotide phosphodiesterase 1C (Homo sapiens, UniProt Q14123). The data set is described as follows: Inhibition of Ca2+/calmodulin-induced full-length recombinant human N-terminal GST-tagged PDE1C expressed in baculovirus infected Sf9 insect cells using cAMP as substrate pretreated for 10 mins followed by substrate addition and measured after 30 mins by kinase-Glo luminescence assay. The method in brief: (§2)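 Selectivity screen run as a PDE-Glo enzymatic-activity luminescence assay, with IC50 values determined against each counter-screen PDE isoform.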
A general note: Kinase-Glo reads ATP consumption through a luciferase reaction.

Data set [7] can be described thus: Intrinsic clearance in dog liver microsomes in presence of NADP/G6P/G6P dehydrogenase/MgCl2 by LC/MS analysis. Type of data set: ADME, Canis lupus familiaris, microsome. The conditions noted are these: read-out: CLH. The procedure, abridged: as §1
Data set [8] addresses High affinity cAMP-specific and IBMX-insensitive 3',5'-cyclic phosphodiesterase 8A (Homo sapiens) (UniProt O60658). The data set is described as follows: Inhibition of recombinant full length human N-terminal GST-tagged PDE8A1 expressed in baculovirus infected Sf9 cells at 100 nM using iFl-cAMP/iFl-cGMP as substrate by mobility shift assay relative to control.
A short description of data set [9]: Intrinsic clearance in human liver microsomes in presence of NADP/G6P/G6P dehydrogenase/MgCl2 by LC/MS analysis. Type of data set: ADME, microsome. The conditions noted are these: read-out: CLH. The procedure, abridged:
as §1

The target in data set [10] is T2, High affinity cGMP-specific 3',5'-cyclic phosphodiesterase 9A. The data set is described as follows: Inhibition of Ca2+/calmodulin-induced recombinant human full length N-terminal GST-tagged PDE9A2 expressed in baculovirus infected Sf9 cells using cGMP as substrate pretreated for 10 mins followed by substrate addition and measured after 60 mins by kinase-Glo luminescence assay. The method in brief:
as §2

The target in data set [11] is T3, Dual specificity calcium/calmodulin-dependent 3',5'-cyclic nucleotide phosphodiesterase 1C. In words: Inhibition of recombinant human N-terminal GST-tagged PDE1C (2 to 634 residues) expressed in baculovirus infected Sf9 cells at 100 nM using iFl-cAMP/iFl-cGMP as substrate by mobility shift assay relative to control.
In data set [12] the target is Cone cGMP-specific 3',5'-cyclic phosphodiesterase subunit alpha' (Homo sapiens) (UniProt P51160). The data set is described as follows: Inhibition of PDE6C (unknown origin) at 100 nM using iFl-cAMP/iFl-cGMP as substrate by mobility shift assay relative to control.
In data set [13] the target is cGMP-specific 3',5'-cyclic phosphodiesterase (Homo sapiens) (UniProt O76074). In words: Inhibition of PDE5A1 (unknown origin) at 100 nM using iFl-cAMP/iFl-cGMP as substrate by mobility shift assay relative to control.
For data set [14], the target named is T4, cGMP-dependent 3',5'-cyclic phosphodiesterase (Rattus norvegicus) (UniProt Q01062).
T4 sequence (whole entry): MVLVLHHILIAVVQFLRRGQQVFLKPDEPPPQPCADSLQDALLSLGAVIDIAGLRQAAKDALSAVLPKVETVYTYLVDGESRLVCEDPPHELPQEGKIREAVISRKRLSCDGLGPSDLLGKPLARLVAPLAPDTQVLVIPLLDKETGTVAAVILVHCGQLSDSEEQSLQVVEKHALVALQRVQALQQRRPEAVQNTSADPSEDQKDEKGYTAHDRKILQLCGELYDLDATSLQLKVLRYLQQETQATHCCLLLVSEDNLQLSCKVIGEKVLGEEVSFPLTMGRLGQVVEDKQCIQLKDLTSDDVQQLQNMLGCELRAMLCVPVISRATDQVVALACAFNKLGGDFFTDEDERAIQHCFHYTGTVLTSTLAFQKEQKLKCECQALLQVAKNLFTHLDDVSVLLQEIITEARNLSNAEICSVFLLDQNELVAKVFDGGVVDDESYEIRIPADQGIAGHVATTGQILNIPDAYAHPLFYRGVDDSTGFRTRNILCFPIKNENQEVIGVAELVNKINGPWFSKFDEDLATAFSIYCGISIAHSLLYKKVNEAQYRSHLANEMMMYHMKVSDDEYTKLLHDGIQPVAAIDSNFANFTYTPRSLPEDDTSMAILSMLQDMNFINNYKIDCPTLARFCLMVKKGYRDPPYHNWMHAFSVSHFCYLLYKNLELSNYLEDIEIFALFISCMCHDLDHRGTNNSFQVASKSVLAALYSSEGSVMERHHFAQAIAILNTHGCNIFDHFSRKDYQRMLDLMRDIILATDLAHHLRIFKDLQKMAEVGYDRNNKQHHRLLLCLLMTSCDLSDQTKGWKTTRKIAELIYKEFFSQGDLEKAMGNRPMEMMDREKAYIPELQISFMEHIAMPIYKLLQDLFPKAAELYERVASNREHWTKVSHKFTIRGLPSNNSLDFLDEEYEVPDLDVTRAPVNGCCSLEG
In words: Inhibition of rat PDE2A expressed in baculovirus infected Sf9 cells at 100 nM using iFl-cAMP/iFl-cGMP as substrate by mobility shift assay relative to control.

Data set [15] deals with Dual 3',5'-cyclic-AMP and -GMP phosphodiesterase 11A (Mus musculus) (UniProt P0C1Q2). The data set is described as follows: Inhibition of recombinant mouse N-terminal GST-tagged PDE11A (2 to 933 residues) expressed in baculovirus infected Sf9 cells at 100 nM using iFl-cAMP/iFl-cGMP as substrate by mobility shift assay relative to control.
Data set [16] has as its target cGMP-inhibited 3',5'-cyclic phosphodiesterase 3B (Homo sapiens) (UniProt Q13370). The data set is described as follows: Inhibition of recombinant human N-terminal GST-tagged PDE3B (592 to end residues) expressed in baculovirus infected Sf9 cells at 100 nM using iFl-cAMP/iFl-cGMP as substrate by mobility shift assay relative to control.
The target in data set [17] is T1, cAMP and cAMP-inhibited cGMP 3',5'-cyclic phosphodiesterase 10A. The data set is described as follows: Inhibition of Ca2+/calmodulin-induced recombinant human full length N-terminal GST-tagged PDE10A1 expressed in baculovirus infected Sf9 cells using cAMP as substrate pretreated for 10 mins followed by substrate addition and measured after 40 mins by kinase-Glo luminescence assay. The note with it: read-out: IC50.

Data set [18] has as its target High affinity 3',5'-cyclic-AMP phosphodiesterase 7A (Homo sapiens) (UniProt Q13946). The data set is described as follows: Inhibition of PDE7A (unknown origin) at 100 nM using iFl-cAMP/iFl-cGMP as substrate by mobility shift assay relative to control.
Data set [19] concerns the target T1, cAMP and cAMP-inhibited cGMP 3',5'-cyclic phosphodiesterase 10A. In words: Inhibition of PDE10 (unknown origin).
Data set [20] is described as follows: Intrinsic clearance in rat liver microsomes. In kind it is ADME, microsome.

T3 sequence (Q14123 whole entry, canonical isoform): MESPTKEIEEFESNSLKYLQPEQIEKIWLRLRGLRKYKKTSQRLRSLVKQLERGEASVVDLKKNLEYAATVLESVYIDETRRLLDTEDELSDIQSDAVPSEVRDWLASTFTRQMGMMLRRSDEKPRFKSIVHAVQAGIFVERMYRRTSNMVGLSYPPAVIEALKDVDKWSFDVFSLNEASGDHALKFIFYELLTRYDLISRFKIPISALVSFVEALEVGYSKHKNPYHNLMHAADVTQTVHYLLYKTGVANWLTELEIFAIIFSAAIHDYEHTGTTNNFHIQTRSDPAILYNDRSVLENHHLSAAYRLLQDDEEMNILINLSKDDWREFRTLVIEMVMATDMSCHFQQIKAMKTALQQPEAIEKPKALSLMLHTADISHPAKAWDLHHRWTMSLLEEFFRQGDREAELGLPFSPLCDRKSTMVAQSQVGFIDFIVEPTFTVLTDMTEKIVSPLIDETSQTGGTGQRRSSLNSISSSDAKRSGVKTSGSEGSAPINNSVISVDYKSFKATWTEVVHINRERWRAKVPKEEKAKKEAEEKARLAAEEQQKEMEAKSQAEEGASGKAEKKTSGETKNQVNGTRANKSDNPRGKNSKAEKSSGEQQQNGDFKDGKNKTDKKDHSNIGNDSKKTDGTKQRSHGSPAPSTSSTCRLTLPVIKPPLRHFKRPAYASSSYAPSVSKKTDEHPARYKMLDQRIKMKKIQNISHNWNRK
T1 sequence (Q9Y233 whole entry, the tested form may be a part): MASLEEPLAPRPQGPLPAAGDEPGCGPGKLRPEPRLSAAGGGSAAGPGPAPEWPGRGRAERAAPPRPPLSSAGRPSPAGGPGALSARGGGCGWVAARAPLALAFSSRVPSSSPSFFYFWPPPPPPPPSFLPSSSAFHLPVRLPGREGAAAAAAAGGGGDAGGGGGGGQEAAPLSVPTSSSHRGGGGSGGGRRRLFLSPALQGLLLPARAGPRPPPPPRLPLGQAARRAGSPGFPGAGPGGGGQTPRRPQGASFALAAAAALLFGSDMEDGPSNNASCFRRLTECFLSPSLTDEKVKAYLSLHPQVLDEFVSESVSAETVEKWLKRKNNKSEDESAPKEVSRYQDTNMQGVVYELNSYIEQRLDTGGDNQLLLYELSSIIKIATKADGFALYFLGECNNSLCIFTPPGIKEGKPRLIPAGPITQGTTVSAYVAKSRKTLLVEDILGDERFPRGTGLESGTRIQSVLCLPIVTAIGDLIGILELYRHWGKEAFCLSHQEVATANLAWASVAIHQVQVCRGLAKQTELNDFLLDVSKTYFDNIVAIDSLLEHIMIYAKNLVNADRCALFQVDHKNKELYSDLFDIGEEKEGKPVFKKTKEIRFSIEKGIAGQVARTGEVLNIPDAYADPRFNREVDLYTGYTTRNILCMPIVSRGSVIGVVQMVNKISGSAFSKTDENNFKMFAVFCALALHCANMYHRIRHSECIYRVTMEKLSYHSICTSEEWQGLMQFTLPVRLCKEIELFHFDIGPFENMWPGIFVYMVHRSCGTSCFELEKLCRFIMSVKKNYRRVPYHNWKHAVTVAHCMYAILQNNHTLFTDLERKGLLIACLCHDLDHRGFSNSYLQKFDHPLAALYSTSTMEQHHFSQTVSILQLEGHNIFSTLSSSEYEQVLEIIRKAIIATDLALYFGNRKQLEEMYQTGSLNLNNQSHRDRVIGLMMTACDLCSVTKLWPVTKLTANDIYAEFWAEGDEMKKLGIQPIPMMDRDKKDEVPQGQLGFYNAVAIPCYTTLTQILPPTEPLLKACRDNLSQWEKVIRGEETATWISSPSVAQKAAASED
T2 sequence (O76083 whole entry): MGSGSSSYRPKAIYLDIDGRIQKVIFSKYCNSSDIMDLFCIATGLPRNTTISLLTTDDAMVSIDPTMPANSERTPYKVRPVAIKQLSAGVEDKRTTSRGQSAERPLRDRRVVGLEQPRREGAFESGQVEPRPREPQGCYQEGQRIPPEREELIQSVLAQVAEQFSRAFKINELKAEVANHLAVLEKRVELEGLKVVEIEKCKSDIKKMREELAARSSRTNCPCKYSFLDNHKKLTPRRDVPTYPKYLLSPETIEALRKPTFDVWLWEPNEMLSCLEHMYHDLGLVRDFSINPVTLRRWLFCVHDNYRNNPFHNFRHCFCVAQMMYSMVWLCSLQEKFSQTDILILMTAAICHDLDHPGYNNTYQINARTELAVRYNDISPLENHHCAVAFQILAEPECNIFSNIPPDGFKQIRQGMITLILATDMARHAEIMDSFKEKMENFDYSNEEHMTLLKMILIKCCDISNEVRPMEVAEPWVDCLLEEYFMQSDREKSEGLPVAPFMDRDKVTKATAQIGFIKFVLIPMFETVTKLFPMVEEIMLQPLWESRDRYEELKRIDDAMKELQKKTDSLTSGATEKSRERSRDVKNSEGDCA
Dual 3',5'-cyclic-AMP and -GMP phosphodiesterase 11A (Mus musculus), sequence (P0C1Q2 whole entry, the tested form may be a part): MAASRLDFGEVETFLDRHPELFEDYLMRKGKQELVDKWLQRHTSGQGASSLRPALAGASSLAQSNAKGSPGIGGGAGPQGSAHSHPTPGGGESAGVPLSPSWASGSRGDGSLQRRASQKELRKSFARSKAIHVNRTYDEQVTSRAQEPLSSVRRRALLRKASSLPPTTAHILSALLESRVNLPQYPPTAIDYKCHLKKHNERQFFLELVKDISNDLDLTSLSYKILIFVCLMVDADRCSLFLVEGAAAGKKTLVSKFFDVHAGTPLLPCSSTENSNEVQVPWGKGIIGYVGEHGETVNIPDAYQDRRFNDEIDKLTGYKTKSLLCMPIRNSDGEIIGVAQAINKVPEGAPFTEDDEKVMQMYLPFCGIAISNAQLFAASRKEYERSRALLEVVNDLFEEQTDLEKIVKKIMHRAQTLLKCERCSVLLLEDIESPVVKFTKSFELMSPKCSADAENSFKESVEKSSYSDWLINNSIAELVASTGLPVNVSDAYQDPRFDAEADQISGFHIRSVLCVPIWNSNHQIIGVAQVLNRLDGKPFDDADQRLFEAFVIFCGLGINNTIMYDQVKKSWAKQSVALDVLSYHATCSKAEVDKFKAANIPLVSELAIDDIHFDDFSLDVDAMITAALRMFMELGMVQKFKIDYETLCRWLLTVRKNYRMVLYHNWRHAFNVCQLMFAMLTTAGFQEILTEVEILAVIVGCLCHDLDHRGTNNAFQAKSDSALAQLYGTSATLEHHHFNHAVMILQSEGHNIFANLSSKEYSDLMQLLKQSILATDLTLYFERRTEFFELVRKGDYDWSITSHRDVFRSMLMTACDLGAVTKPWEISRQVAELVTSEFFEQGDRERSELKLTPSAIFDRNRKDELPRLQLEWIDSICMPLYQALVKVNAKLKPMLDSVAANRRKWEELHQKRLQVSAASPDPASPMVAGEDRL
3',5'-cyclic-AMP phosphodiesterase 4B (Homo sapiens), sequence (Q07343 whole entry): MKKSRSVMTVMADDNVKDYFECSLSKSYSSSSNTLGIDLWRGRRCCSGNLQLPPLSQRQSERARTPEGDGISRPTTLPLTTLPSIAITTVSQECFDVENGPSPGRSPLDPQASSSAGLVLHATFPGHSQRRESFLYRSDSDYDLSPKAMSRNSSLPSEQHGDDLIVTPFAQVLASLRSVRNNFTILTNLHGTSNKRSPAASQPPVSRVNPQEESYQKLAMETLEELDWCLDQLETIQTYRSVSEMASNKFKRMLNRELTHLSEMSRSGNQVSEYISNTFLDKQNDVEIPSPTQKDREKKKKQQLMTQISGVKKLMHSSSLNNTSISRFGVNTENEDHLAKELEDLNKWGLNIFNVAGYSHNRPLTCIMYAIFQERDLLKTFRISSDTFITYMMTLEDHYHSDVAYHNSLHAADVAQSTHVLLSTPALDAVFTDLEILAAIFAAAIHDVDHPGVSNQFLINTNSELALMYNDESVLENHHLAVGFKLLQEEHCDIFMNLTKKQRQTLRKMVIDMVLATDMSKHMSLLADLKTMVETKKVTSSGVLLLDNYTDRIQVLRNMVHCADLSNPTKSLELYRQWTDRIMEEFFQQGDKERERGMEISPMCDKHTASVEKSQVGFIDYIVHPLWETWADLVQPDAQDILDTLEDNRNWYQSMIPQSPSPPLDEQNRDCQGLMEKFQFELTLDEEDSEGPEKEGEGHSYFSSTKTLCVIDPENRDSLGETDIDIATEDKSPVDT
Cone cGMP-specific 3',5'-cyclic phosphodiesterase subunit alpha' (Homo sapiens), sequence (P51160 whole entry): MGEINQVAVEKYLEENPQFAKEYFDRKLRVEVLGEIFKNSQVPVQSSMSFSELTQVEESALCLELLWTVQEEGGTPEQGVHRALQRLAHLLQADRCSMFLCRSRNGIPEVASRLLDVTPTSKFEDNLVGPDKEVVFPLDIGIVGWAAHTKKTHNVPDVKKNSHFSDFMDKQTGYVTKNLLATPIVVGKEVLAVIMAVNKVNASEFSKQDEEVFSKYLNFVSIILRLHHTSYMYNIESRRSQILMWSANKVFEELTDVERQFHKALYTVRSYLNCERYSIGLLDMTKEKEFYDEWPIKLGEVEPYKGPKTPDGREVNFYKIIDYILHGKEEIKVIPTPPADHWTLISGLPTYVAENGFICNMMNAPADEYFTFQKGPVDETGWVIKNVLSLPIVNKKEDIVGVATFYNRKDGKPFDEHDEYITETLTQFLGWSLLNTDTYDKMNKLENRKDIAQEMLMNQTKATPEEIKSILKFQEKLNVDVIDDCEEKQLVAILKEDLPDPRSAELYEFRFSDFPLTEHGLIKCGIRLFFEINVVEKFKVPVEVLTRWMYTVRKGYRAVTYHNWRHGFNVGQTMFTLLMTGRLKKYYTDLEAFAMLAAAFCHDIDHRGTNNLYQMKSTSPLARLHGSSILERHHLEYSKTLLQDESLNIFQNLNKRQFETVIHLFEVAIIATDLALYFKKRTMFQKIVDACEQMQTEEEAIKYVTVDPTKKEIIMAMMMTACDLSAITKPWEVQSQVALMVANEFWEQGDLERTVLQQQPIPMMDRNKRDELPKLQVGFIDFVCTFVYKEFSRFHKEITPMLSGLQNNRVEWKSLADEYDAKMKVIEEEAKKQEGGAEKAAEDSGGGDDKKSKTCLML

For `Cc1ncc(C)n2nc(-c3ccn4cc(-c5ccccc5)nc4n3)nc12`, the inhibition in data set [1] is 98%; in [2] it was 4%; in [4], -3%; in data set [8], -1%; in data set [11] it was 5%; in data set [12], 18%. Moreover, the inhibition in data set [13] was 6%; in data set [14] it was 9%; in data set [15], 9%; in [16] it was 7%; in data set [18], 26%. For the same compound, the microsomal CLint in data set [3] is 0.6 µL/min/mg; in [5], 5.6 µL/min/mg; in [7], 7.4 µL/min/mg; in data set [9], 1.8 µL/min/mg. The IC50 was more than 10 µM in data set [6], more than 10 µM in data set [10] and 35 nM in [17].

Turning to `Cc1ncc(C)n2nc(-c3ccc4nc(-c5ccccc5)[nH]c4c3)nc12`, the inhibition in data set [1] is 99%; in data set [2], 3%; in [4] it was -7%; in data set [8], -4%; in data set [11], 16%; in data set [12] it was -3%. The inhibition is 6% in data set [13]; 8% in [14]; 8% in data set [15]; -3% in data set [16]; 8% in [18].

Turning to `Cc1ncc(C)n2nc(-c3ccn4cc(-c5ccccc5)nc4c3)nc12`, the microsomal CLint in [3] was determined as 28.9 µL/min/mg; in data set [5], 68.9 µL/min/mg; in data set [7], 16.3 µL/min/mg; in data set [9], 11.6 µL/min/mg. In addition, 37 nM corresponded to half-maximal inhibition in [19] (IC50). Further, the CLH in data set [20] was 68.8 µL/min/mg.

The values above are taken from ChEMBL document CHEMBL4152287, “Synthesis and characterization of novel classes of PDE10A inhibitors - 1H-1,3-benzodiazoles and imidazo[1,2-a]pyrimidines” (Eur J Med Chem, 2018).
